Source: PubChem (several laboratories)
An excerpt weighted towards active compounds, which were near 1.5% of everything screened.
NRP1-CendR mod = modulators of CendR peptide binding to human neuropilin-1; FAM-RPARPAR peptide binding to NRP-1, fluorescence polarization; actives 0.85% (n = 360,000); inhibition, % at 25 µM; O14786;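 active means inhibition or corrected inhibition above about 18%, plus a signal ratio from 0.5 to 1.5, limit read from the data, passing the limit was not always enough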
Target sequence (O14786 whole entry, looked up): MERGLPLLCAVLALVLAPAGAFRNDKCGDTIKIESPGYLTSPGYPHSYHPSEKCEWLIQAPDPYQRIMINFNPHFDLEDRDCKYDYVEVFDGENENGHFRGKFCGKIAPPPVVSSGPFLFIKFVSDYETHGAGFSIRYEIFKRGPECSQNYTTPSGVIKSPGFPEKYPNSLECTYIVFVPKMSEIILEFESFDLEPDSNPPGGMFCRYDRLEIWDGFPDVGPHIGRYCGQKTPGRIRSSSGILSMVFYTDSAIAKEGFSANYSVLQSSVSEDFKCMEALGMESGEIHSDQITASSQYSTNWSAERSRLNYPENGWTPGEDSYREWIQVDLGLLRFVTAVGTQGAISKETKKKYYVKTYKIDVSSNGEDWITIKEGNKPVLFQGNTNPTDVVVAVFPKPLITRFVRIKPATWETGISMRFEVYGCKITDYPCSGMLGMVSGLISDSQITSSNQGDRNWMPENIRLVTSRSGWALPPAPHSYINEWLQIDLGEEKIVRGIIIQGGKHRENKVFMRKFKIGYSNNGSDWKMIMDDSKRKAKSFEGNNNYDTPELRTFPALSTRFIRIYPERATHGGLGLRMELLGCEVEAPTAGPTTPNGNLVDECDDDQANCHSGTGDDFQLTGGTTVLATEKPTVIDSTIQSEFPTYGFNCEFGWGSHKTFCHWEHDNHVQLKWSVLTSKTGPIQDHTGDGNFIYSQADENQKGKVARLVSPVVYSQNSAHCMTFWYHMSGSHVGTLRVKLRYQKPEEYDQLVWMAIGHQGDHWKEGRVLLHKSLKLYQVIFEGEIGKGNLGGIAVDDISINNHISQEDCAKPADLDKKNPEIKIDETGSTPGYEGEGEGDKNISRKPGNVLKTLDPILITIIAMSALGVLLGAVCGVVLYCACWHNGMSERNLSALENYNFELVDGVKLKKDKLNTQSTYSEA
DAGLB inhibitor = diacylglycerol lipase beta (human) inhibition. Q8NCG7. HEK293T DAGLB membrane lysate, EnzChek fluorogenic substrate. inhibition, % at 5.17 µM. actives 0.059% (n = 340,000); in the data active means inhibition above about 34%;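 further: 0% = enzyme with vehicle and 100% = wells lacking enzyme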
MT1-MMP act inh = MT1-MMP (human) activation inhibition | P50281 | HT1080 RFP-PRO-GFP cells, GFP/RFP ratio fluorescence, overnight; percent of plate control window, DMSO zero | GFP/RFP ratio change, % at 20 µM | actives 0.061% (n = 360,000) | AID 651647;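 active means GFP/RFP ratio change of at least 30% with cell ATP level not reduced by more than half and red fluorescence within 50% of control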
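Material: RFP-PRO-GFP reporter HT1080 cells. Dosing: single-point 20 µM compound, 1% DMSO. Controls: DMSO and RFP-L50D-GFP cell wells. Timing: cells overnight before dosing, compound overnight, 37 °C, 5% CO2. Measure: GFP/RFP fluorescence ratio.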
Fh CTSL1 inh = blocks F. hepatica cathepsin L1 in PFM18AAP counter-screen. inhibition, % at 5.96 µM. recombinant F. hepatica cathepsin L1, Z-Leu-Arg-MCA fluorescence. actives 0.49% (n = 300,000). AID 1906;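 active means inhibition above the mean of all tested compounds plus 3 SD, set per screening campaign, cut at about 17% in these data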;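 further: 0% = plate median of test compound wells and 100% = 1 µM Z-Phe-Ala-diazomethylketone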
UCH37 inh = blocks the human deubiquitinase UCH37 | AID 588478 | purified proteasome/UCH37, Ub-AMC cleavage fluorescence | actives 0.33% (n = 330,000) | Q9Y5K5 | inhibition, % (test concentration not listed);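 active means mean inhibition over replicate wells above about 20%, limit read from the data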;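 further: 0% = compound-free wells with enzyme and 100% = wells lacking proteasome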
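Material: human UCH37 enzyme supplied as purified proteasome complex / Amount: 0.15 nM proteasome as dispensed / Buffer or medium: pH 7.4 Tris-HCl (50 mM) with ovalbumin, ATP-MgCl2, DTT / Times: preincubation 30 min, reaction 25 min, room temperature / Technique: AMC fluorescence from Ub-AMC cleavage, excitation 355 nm, emission 460 nm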
* marks the source's active call; other numbers are inactive results; i = inactive; x = no result given.

SMILES	NRP1-CendR mod	DAGLB inhibitor	MT1-MMP act inh	Fh CTSL1 inh	UCH37 inh
CN1CCN(c2ccccc2NC(=O)c2ccc(-c3cccc([N+](=O)[O-])c3)o2)CC1	45*	-4	-3	2	3
CCCS/C(N)=N/N=Cc1ccccc1O	x	x	x	x	1
CCn1c(SCC(=O)Nc2oc(-c3ccccc3)c(-c3ccccc3)c2C#N)nnc1-c1ccco1	-10	-2	-2	1	-1
CC(O)[C@H](NC(=O)C1(c2ccccc2)CCN(C(=O)OC(C)(C)C)CC1)C(=O)O (stereo partly drawn)	7	0	3	30*	-1
CCCCOc1ccc(CSCCN=C(N)N)cc1	40*	0	-3	x	1
CCc1cccc(NC(=O)CCc2c(C)nn(-c3ccc(N4CCOCC4)nn3)c2C)c1	32*	0	2	2	2
CC(Cn1nc([N+](=O)[O-])cc1C)=NNC(=O)COc1c(Cl)cc(Cl)cc1Cl	x	x	x	x	2
COc1ccc(N/C=C/C(=O)C(C)(C)C)cc1	31*	1	-2	8	9
CN(N=Cc1cccs1)c1cc(=O)n(C)c(=O)[nH]1	x	x	x	x	21*
COC(=O)c1cn(C(=O)c2ccc(Br)o2)c2ccccc12	25*	-2	6	-3	0
Cc1cccc(CCN2CCN=C2Nc2ccccc2)c1	27*	0	1	-3	2
CC1=CC(=O)C(C(C)C)=CC1=NOC(=O)c1cccc2nc(C)oc12	x	x	x	x	3
CCN(C[C@H]1N[C@@](CC)(C(=O)OC)[C@H]2C(=O)N(C)C(=O)[C@@H]12)S(=O)(=O)c1ccc(OC)cc1	28*	1	2	x	3
COCCCn1c(SCC(=O)NC2CCS(=O)(=O)C2)nnc1-c1ccc(Cl)cc1 (stereo not drawn)	23*	-2	2	x	3
Cc1cc(C=NNC(=O)c2cccc([N+](=O)[O-])c2)c(C)n1-c1ccccc1	x	x	x	x	7
ON=C(Cc1ccccn1)c1ccccc1	x	x	x	x	7
O=c1[nH][nH]c(C(F)(F)F)c1C=NN1CCOCC1	x	x	x	x	4
C=CCOc1ccc(C=NNc2ccccn2)cc1OC	x	x	x	x	3
COc1ccc(Br)cc1C=NNc1cccc(C(=O)O)c1	x	x	x	x	4
CC(=O)Nc1ccc(C(=O)NN=Cc2ccccc2OC(=O)c2ccc(Cl)cc2)cc1	x	x	x	x	-5
CSc1ccc(C=Nn2c(COc3ccccc3)n[nH]c2=S)cc1	x	x	x	x	3
CCCCCCOC(=O)Cc1c(C)nc(-c2ccccc2)[nH]c1=O	19	-1	-1	3	-5
O=C(N1CCc2[nH]c3ccccc3c2C1)C(F)(F)F	-4	-2	-4	106*	-46
O=C(CC1C(=O)NCCN1Cc1ccc(F)cc1)NC1CCCCCCC1 (stereo not drawn)	-2	5	-4	19*	-1
Cc1ccc(CNC(=O)Cn2ccc(NC(=O)OCc3ccccc3)nc2=O)o1	7	-1	3	x	2
SMILES	NRP1-CendR mod	DAGLB inhibitor	MT1-MMP act inh	Fh CTSL1 inh	UCH37 inh
O=C(NCc1ccco1)C(Cc1ccccc1)N1C(=O)C2C3C=CC(C3)C2C1=O (stereo not drawn)	-5	3	2	20*	6
CC(=NNC(=O)c1ccc(NS(=O)(=O)c2cccs2)cc1)c1ccc(O)cc1O	x	x	x	x	-2
COc1ccc2[nH]c(=O)c(C(c3nnnn3CC3CCCO3)N3CCCCC3)cc2c1 (stereo not drawn)	26*	1	-2	5	-124
C[C@H]1NC(=O)[C@@]2(C)[C@@H](c3ccccc3)[C@H]3COc4ccccc4[C@@H]3N2C1=O	25*	-1	-6	x	15
CC(=NNC(=O)c1cccc2ccccc12)c1cccs1	x	x	x	x	6
N#Cc1cc([N+](=O)[O-])ccc1Oc1cccc(C=NNC(=O)c2cccc(Cl)c2)c1	x	x	x	x	3
N#Cc1ccc(OCC(=O)NCC2(N3CCCCC3)CCCCC2)cc1	0	-1	2	5	1
CC(=O)c1c(C)oc2c1C(=O)c1ccccc1C2=O	8	1	-1	7	8
CCn1cc(-c2ccnc3cc(C(=O)O)nn23)c(C)n1	32*	2	3	-1	i
COc1ccc(/C=C(/NC(=O)c2ccccc2)C(=O)N2CCCCC2)cc1OC	28*	0	0	2	6
C=CCc1ccc(OCCn2nnc3ccccc32)c(OC)c1	27*	-5	-3	1	x
O=c1[nH]c(SCc2ccccc2Cl)nc2[nH]ncc12	2	-2	-1	-2	x
CC(=O)Nc1ccc(CNc2nc(NCC3CC3)nc3ccsc23)cc1	-6	x	2	x	x
CSc1cccc(CN2CCC(CO)(Cc3cccc(C(F)(F)F)c3)CC2)c1	30*	0	3	2	4
CC(NNC(=S)N1CCN(c2ccccn2)CC1)c1nccc2ccccc12 (stereo not drawn)	24*	4	0	x	x
O=C(NNC1OC(CO)C(O)C(O)C1O)c1cccnc1 (stereo not drawn)	12	-1	-1	0	3
COC(=O)c1cn(C(=O)c2ccco2)c2ccccc12	-6	3	3	-3	-1
Cc1cccc(C(=O)Oc2ccc(C=NNC(=O)c3ccccc3O)cc2)c1	x	x	x	x	-124
Cc1c(CC(=O)O)c(=O)oc2cc(OCc3ccc(F)cc3Cl)ccc12	51*	6	1	11	-334
O=C(O)c1ccccc1/C=N/Nc1ccc(S(=O)(=O)N2CCOCC2)cc1[N+](=O)[O-]	0	4	4	4	x
C=C(C)Cn1c(SCC(=O)O)nnc1-c1ccccc1	28*	0	1	-1	-2
COc1ccc(CC(=O)NCC(=O)NN=C(C)c2ccco2)cc1	x	x	x	x	-1
COc1ccccc1OCC(=O)NCC(c1cccs1)N1CCOCC1 (stereo not drawn)	25*	-2	-2	1	1
CCn1c(C)nc2cc(OC)ccc21	21*	-2	-4	4	0
O=C(Cc1csc(NC(=O)Nc2cccc(Cl)c2)n1)NCc1cccnc1	-2	3	1	1	0
SMILES	NRP1-CendR mod	DAGLB inhibitor	MT1-MMP act inh	Fh CTSL1 inh	UCH37 inh
COc1ccc2cc(C(c3nnnn3CC3CCCO3)N3CCOCC3)c(=O)[nH]c2c1 (stereo not drawn)	3	-1	-7	3	-1
COCCNC(=S)NN=C(C)c1cccc([N+](=O)[O-])c1	x	x	x	x	0
C[n+]1cccc(C(=O)NN=Cc2ccc3c(c2)OCO3)c1	x	x	x	x	13
O=S(=O)(O)c1ccc(NN=Cc2ccccc2O)cc1	11	3	-1	x	23*
Cc1cccc(C(=O)OC(C)C(=O)Nc2ccc(S(=O)(=O)N3CCCC3)cc2)c1O (stereo not drawn)	9	-5	2	-1	-2
COC(=O)CCC(=O)OC1(C)C(=O)C=C2C=C(C3CC3)N(CCN3CCOCC3)C=C2C1=O (stereo not drawn)	16	-3	-6	4	5
CCOC(=O)c1c(-c2ccco2)csc1NC(=O)COC(=O)c1cnc(C)cn1	-31	1	-3	31*	-4
COc1ccccc1-c1nnc(SCC(=O)NC2CCS(=O)(=O)C2)n1N (stereo not drawn)	22*	-1	1	-2	1
